# Measured values published in ChEMBL document CHEMBL4732167, “Structure based design, synthesis, and biological evaluation of imidazole derivatives targeting dihydropteroate synthase enzyme” (Bioorg Med Chem Lett, 2021).
# Legend:
# [1] = Antioxidant activity assessed as DPPH radical scavenging activity at 25 ug/ml (reference value: 22 to 40.2 %); type: functional; conditions: dose 25.0 µg/ml
# Procedure, shortened: (§1)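 DPPH radical scavenging was measured at 0, 25, 50, 75 and 100 µg/ml of each compound. Ascorbic acid was the reference.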
# [2] = Antioxidant activity assessed as nitric oxide radical scavenging activity at 100 ug/ml (reference value: 25.8 to 41.6 %); type: functional; conditions: dose 100.0 µg/ml
# Procedure, shortened: (§2)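 Nitric oxide radical scavenging was tested at 0, 25, 50, 75 and 100 µg/ml of compound.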
# [3] = Antioxidant activity assessed as hydrogen peroxide radical scavenging activity at 25 ug/ml (reference value: 23.6 to 43.1 %); type: functional; conditions: dose 25.0 µg/ml
# Procedure, shortened: (§3)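 Hydrogen peroxide scavenging was measured across a compound series of 0, 25, 50, 75 and 100 µg/ml.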
# [4] = Antioxidant activity assessed as hydrogen peroxide radical scavenging activity at 100 ug/ml (reference value: 23.6 to 43.1 %); type: functional; conditions: dose 100.0 µg/ml; procedure, shortened: as §3
# [5] = Antioxidant activity assessed as DPPH radical scavenging activity at 50 ug/ml (reference value: 22 to 40.2 %); type: functional; conditions: dose 50.0 µg/ml; procedure, shortened: as §1
# [6] = Antioxidant activity assessed as nitric oxide radical scavenging activity at 25 ug/ml (reference value: 25.8 to 41.6 %); type: functional; conditions: dose 25.0 µg/ml; procedure, shortened: as §2
# [7] = Antioxidant activity assessed as nitric oxide radical scavenging activity at 75 ug/ml (reference value: 25.8 to 41.6 %); type: functional; conditions: dose 75.0 µg/ml; procedure, shortened: as §2
# [8] = Antioxidant activity assessed as hydrogen peroxide radical scavenging activity at 75 ug/ml (reference value: 23.6 to 43.1 %); type: functional; conditions: dose 75.0 µg/ml; procedure, shortened: as §3
# [9] = Antioxidant activity assessed as DPPH radical scavenging activity at 75 ug/ml (reference value: 22 to 40.2 %); type: functional; conditions: dose 75.0 µg/ml; procedure, shortened: as §1
# [10] = Antioxidant activity assessed as hydrogen peroxide radical scavenging activity at 50 ug/ml (reference value: 23.6 to 43.1 %); type: functional; conditions: dose 50.0 µg/ml; procedure, shortened: as §3
# [11] = Antioxidant activity assessed as DPPH radical scavenging activity at 100 dilution; type: functional
# [12] = Antioxidant activity assessed as DPPH radical scavenging activity at 100 ug/ml (reference value: 22 to 40.2 %); type: functional; conditions: dose 100.0 µg/ml; procedure, shortened: as §1
# [13] = Antioxidant activity assessed as nitric oxide radical scavenging activity at 50 ug/ml (reference value: 25.8 to 41.6 %); type: functional; conditions: dose 50.0 µg/ml; procedure, shortened: as §2
# [14] = test system: Enterococcus; experiment: Antibacterial activity against vancomycin-resistant Enterococcus assessed as inhibition of bacterial growth; type: functional
# Procedure, shortened: (§4)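 Growth inhibition of the drug-resistant strain was read out as the minimum inhibitory concentration (MIC), reported in µg/mL. The same protocol was also run on an ESBL strain.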
# [15] = test system: Staphylococcus aureus; experiment: Antibacterial activity against Staphylococcus aureus MTCC 96 assessed as bacterial growth inhibition; type: functional
# [16] = test system: Bacteria; experiment: Antibacterial activity against ESBL-producing bacteria assessed as bacterial growth inhibition; type: functional
# Procedure, shortened: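 Values are minimum inhibitory concentrations (MIC) in µg/mL, determined at an outside microbiology laboratory.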
# [17] = test system: Escherichia coli; experiment: Antibacterial activity against Escherichia coli MTCC 443 assessed as bacterial growth inhibition; type: functional
# [18] = test system: Streptococcus pyogenes; experiment: Antibacterial activity against Streptococcus pyogenes MTCC 442 assessed as bacterial growth inhibition; type: functional
# [19] = test system: Aspergillus niger; experiment: Antifungal activity against Aspergillus niger MTCC 282 assessed as fungal growth inhibition; type: functional
# [20] = test system: Aspergillus clavatus; experiment: Antifungal activity against Aspergillus clavatus MTCC 1323 assessed as fungal growth inhibition; type: functional
# [21] = test system: Plasmodium falciparum; experiment: Antimalarial activity against Plasmodium falciparum assessed as parasite growth inhibition; type: functional, organism-based
# [22] = test system: Staphylococcus aureus; experiment: Antibacterial activity against methicillin-resistant Staphylococcus aureus assessed as inhibition of bacterial growth; type: functional; procedure, shortened: as §4
# [23] = test system: Mycobacterium tuberculosis; experiment: Antibacterial activity against Mycobacterium tuberculosis H37Rv assessed as bacterial growth inhibition; type: functional
# [24] = test system: Pseudomonas aeruginosa; experiment: Antibacterial activity against Pseudomonas aeruginosa MTCC 1688 assessed as bacterial growth inhibition; type: functional
# [25] = test system: Candida albicans; experiment: Antifungal activity against Candida albicans MTCC 227 assessed as fungal growth inhibition; type: functional
Compound,Activity [1],Activity [2],Activity [3],Activity [4],Activity [5],Activity [6],Activity [7],Activity [8],Activity [9],Activity [10],Activity [12],Activity [13],MIC [14],MIC [15],MIC [16],MIC [17],MIC [18],MFC [19],MFC [20],IC50 [21],other results
O=C1O[C@H]([C@@H](O)CO)C(O)=C1O,75.1%,91.7%,75.1%,91.7%,80.6%,75.1%,89%,89%,89%,80.6%,91.7%,80.6%,,,,,,,,,Activity [11]: 91.7%
CC(=O)c1c(C)nc(SCC(=O)Nc2ccc(OC(=O)c3cccs3)cc2)n1-c1ccc(F)cc1,44.3%,89.1%,48.6%,79.6%,51.4%,50.6%,79.5%,67.6%,65.4%,59.3%,89.6%,59.3%,125 µg/mL,125 µg/mL,125 µg/mL,100 µg/mL,125 µg/mL,500 µg/mL,250 µg/mL,1.14 µg/mL,MIC [22]: 250 µg/mL; MIC [23]: 100 µg/mL; Activity [11]: 89.6%; MIC [24]: 62.5 µg/mL; MFC [25]: 500 µg/mL
CC(=O)c1c(C)nc(SCC(=O)Nc2ccc(OC(=O)c3ccc(Cl)cc3)cc2)n1-c1ccc(Br)cc1,45.2%,90.8%,38.7%,86.1%,52.1%,38%,82.3%,68.9%,65.2%,54.2%,83.1%,62.4%,500 µg/mL,250 µg/mL,250 µg/mL,125 µg/mL,100 µg/mL,500 µg/mL,500 µg/mL,1.04 µg/mL,MIC [22]: 500 µg/mL; MIC [23]: 12.5 µg/mL; MIC [24]: 100 µg/mL; MFC [25]: 1000 µg/mL
CC(=O)c1c(C)nc(SCC(=O)Nc2ccc(OCc3ccc(Cl)cc3)cc2)n1-c1ccccc1,52.1%,88.4%,42.6%,79.6%,68.2%,49.5%,76.9%,67.3%,76%,59.4%,84.7%,61.4%,100 µg/mL,250 µg/mL,125 µg/mL,100 µg/mL,62.5 µg/mL,500 µg/mL,500 µg/mL,1.45 µg/mL,MIC [22]: 100 µg/mL; MIC [23]: 12.5 µg/mL; MIC [24]: 25 µg/mL; MFC [25]: > 1000 µg/mL
COc1ccc(COc2ccc(NC(=O)CSc3nc(C)c(C(C)=O)n3-c3ccc(Br)cc3)cc2)cc1,34.8%,84.3%,47%,84.3%,41.3%,51.7%,75.3%,71%,59.7%,60.7%,73.2%,65.4%,250 µg/mL,250 µg/mL,250 µg/mL,125 µg/mL,125 µg/mL,> 1000 µg/mL,1000 µg/mL,1.25 µg/mL,MIC [22]: 500 µg/mL; MIC [23]: 250 µg/mL; MIC [24]: 50 µg/mL; MFC [25]: 500 µg/mL
CC(=O)c1c(C)nc(SCC(=O)Nc2ccc(OCc3ccccc3)cc2)n1-c1ccc(F)cc1,46.8%,85.9%,47.4%,91.8%,56.2%,45.7%,72.4%,84%,62.3%,63.7%,84.7%,60.8%,250 µg/mL,500 µg/mL,125 µg/mL,100 µg/mL,250 µg/mL,> 1000 µg/mL,> 1000 µg/mL,0.45 µg/mL,MIC [22]: 1000 µg/mL; MIC [23]: 62.5 µg/mL; MIC [24]: 125 µg/mL; MFC [25]: 1000 µg/mL
CC(=O)c1c(C)nc(SCC(=O)Nc2ccc(OCc3ccc(F)cc3)cc2)n1-c1ccc(F)cc1,34.8%,89.6%,46.1%,71.2%,56.4%,46.8%,70.3%,63.1%,71.6%,53.4%,89.4%,60.4%,125 µg/mL,62.5 µg/mL,250 µg/mL,125 µg/mL,125 µg/mL,1000 µg/mL,500 µg/mL,0.82 µg/mL,MIC [22]: 100 µg/mL; MIC [23]: 100 µg/mL; Activity [11]: 89.4%; MIC [24]: 100 µg/mL; MFC [25]: 500 µg/mL
